Where “and” joins values, the source holds several entries; their conditions need not be identical. Equal entries are not always repeated.
Assays:
[1] = organism: Canis familiaris; assay: In vitro electrophysiological evaluation in canine cardiac ventricular muscle reported as maximum % change for conduction time(CT) at 0.1-30 uM concentration range; type: functional, Canis lupus familiaris, Muscle tissue
Outline: (§1)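 Canine right ventricle and papillary muscle strips in oxygenated Tyrode's solution, fitted with stimulating and recording electrodes. The extra-stimulus conduction-interval method was adapted for in vitro use. FRP and CT were read from a conduction-interval curve before and after various compound concentrations, and expressed as percent change from control. Compounds were taken from 10 mM deionized-water stock into Tyrode's. Each strip was used once as its own control.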

[2] = organism: Canis familiaris; assay: In vitro electrophysiological activity in canine cardiac Purkinje fibres given as maximum % change for action potential duration at 10 uM concentration; type: functional, Canis lupus familiaris, Purkinje fiber
Outline: (§2)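 Canine cardiac Purkinje fibres, intracellular recording at 1 s basic cycle length, over cumulative concentration ranges. Compound 10 mM stock in deionized water diluted into Tyrode's. Each fibre used once as its own control. Value is the maximum % change from control in APD at 95% repolarization, with the concentration where it occurred; both values given if a biphasic response (>20% reversal) occurred.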

[3] = organism: Canis familiaris; assay: In vitro electrophysiological activity in canine cardiac Purkinje fibres given as maximum % change for action potential duration at 0.1-100 uM concentration; type: functional, Canis lupus familiaris, Purkinje fiber; outline: as §2
[4] = organism: Canis familiaris; assay: In vitro electrophysiological evaluation in canine cardiac ventricular muscle reported as % change for the functional refractory period (FRP) concentration range of 0.1-100 uM; set-up: species or system Canis lupus familiaris, Muscle tissue; outline: as §1
[5] = organism: Canis familiaris; assay: (§3) In vitro electrophysiological evaluation in canine cardiac Purkinje fibres reported as % change for action potential duration at 0.1-100 uM concentration range; type: functional, Canis lupus familiaris, Purkinje fiber
Outline: (§4)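 Canine cardiac Purkinje fibres, intracellular microelectrode recording, paced at a basic cycle length of 1 s. APD95 and Vmax read simultaneously. Compound: 10 mM stock in deionized water, diluted into Tyrode's solution, tested over the stated concentration range. Each fibre used once as its own control. Result is % change from control, given at 10 µM or as the maximum with its concentration. M = <10% decrease or an increase in Vmax.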

[6] = organism: Canis familiaris; assay: In vitro electrophysiological evaluation in canine cardiac ventricular muscle reported as maximum % change for conduction time(CT) at 0.1-30 uM concentration range; Minimal (<IO%increase or a decrease in CT); type: functional, Canis lupus familiaris, Muscle tissue; outline: as §1
[7] = organism: Canis familiaris; assay: In vitro electrophysiological evaluation in canine cardiac Purkinje fibres reported as percent change Vmax concentration range of 0.1-100 uM; Minimal (<IO%increase or a decrease in CT); type: functional; conditions: Canis lupus familiaris; Purkinje fiber; outline: as §4
[8] = organism: Canis familiaris; assay: In vitro electrophysiological activity in canine cardiac Purkinje fibres given as maximum % change for action potential duration at 100 uM concentration; type: functional, Canis lupus familiaris, Purkinje fiber; outline: as §2
[9] = organism: Canis familiaris; assay: In vitro electrophysiological evaluation in canine cardiac ventricular muscle reported as maximum % change for functional refractory period (FRP) at 0.1-100 uM concentration range; set-up: species or system Canis lupus familiaris, Muscle tissue
[10] = organism: Canis familiaris; assay: In vitro electrophysiological evaluation in canine cardiac ventricular muscle reported as % change for conduction time(CT) at 0.1-100 uM concentration range; Minimal (<IO%increase or a decrease in CT); type: functional, Canis lupus familiaris, Muscle tissue
[11] = organism: Canis familiaris; assay: In vitro electrophysiological evaluation in canine cardiac ventricular muscle reported as maximum % change for conduction time(CT) at 0.1-100 uM concentration range; type: functional, Canis lupus familiaris, Muscle tissue; outline: as §1
[12] = organism: Canis familiaris; assay: In vitro electrophysiological evaluation in canine cardiac Purkinje fibres reported as percent change Vmax concentration range of 0.1-100 uM; type: functional; conditions: Canis lupus familiaris; Purkinje fiber; outline: as §4
[13] = organism: Canis familiaris; assay: In vitro electrophysiological evaluation in canine cardiac ventricular muscle reported as maximum % change for functional refractory period (FRP) at 0.1-30 uM concentration range; set-up: species or system Canis lupus familiaris, Muscle tissue; outline: as §1
[14] = organism: Canis familiaris; assay: as §3; type: functional, Canis lupus familiaris, Purkinje fiber; outline: as §4; remark: listed apart in the source
[15] = organism: Canis familiaris; assay: In vitro electrophysiological evaluation in canine cardiac ventricular muscle reported as % change for the functional refractory period (FRP) concentration range of 0.1-30 uM; set-up: species or system Canis lupus familiaris, Muscle tissue; outline: as §1
[16] = organism: Canis familiaris; assay: In vitro electrophysiological evaluation in canine cardiac ventricular muscle reported as % change for conduction time(CT) at 0.1-30 uM concentration range; Minimal (<IO%increase or a decrease in CT); type: functional, Canis lupus familiaris, Muscle tissue
[17] = organism: Canis familiaris; assay: In vitro electrophysiological evaluation in canine cardiac ventricular muscle reported as maximum % change for functional refractory period (FRP) at 0.1-100 uM concentration range; concentration at which it occurred is 100 uM; set-up: species or system Canis lupus familiaris, Muscle tissue; outline: as §1
[18] = organism: Canis familiaris; assay: In vitro electrophysiological evaluation in canine cardiac ventricular muscle reported as maximum % change for functional refractory period (FRP) at 1-100 uM concentration range; concentration at which it occurred is 100 uM; set-up: species or system Canis lupus familiaris, Muscle tissue; outline: as §1
[19] = organism: Canis familiaris; assay: In vitro electrophysiological evaluation in canine cardiac Purkinje fibres reported as percent change Vmax at 10 uM at concentration range of 1-100 uM; type: functional; conditions: Canis lupus familiaris, Purkinje fiber; outline: as §4
[20] = organism: Canis familiaris; assay: In vitro electrophysiological evaluation in canine cardiac occurred is 100 uM; type: functional; conditions: Canis lupus familiaris; Heart
[21] = organism: Canis familiaris; assay: In vitro electrophysiological evaluation in canine cardiac ventricular muscle reported as % change for the functional refractory period (FRP) at 10 uM at concentration range of 0.1-100 uM; set-up: species or system Canis lupus familiaris, Muscle tissue; outline: as §1
[22] = organism: Canis familiaris; assay: In vitro electrophysiological activity in canine cardiac occurred is 100 uM.; type: functional, Canis lupus familiaris, Heart
[23] = organism: Canis familiaris; assay: In vitro electrophysiological evaluation in canine cardiac ventricular muscle reported as maximum % change for conduction time(CT) at 1-100 uM concentration range; concentration at which it occurred is 100 uM; type: functional, Canis lupus familiaris, Muscle tissue; outline: as §1
[24] = organism: Canis familiaris; assay: In vitro electrophysiological evaluation in canine cardiac Purkinje fibres reported as % change for action potential duration at a concentration of 10 uM; type: functional, Canis lupus familiaris, Purkinje fiber; outline: as §4
[25] = organism: Canis familiaris; assay: In vitro electrophysiological evaluation in canine cardiac ventricular muscle reported as % change for conduction time(CT) at 10 uM at 1-100 uM concentration range; Minimal (<10% decrease or increase in CT).; type: functional, Canis lupus familiaris, Muscle tissue
[26] = organism: Canis familiaris; assay: In vitro electrophysiological evaluation in canine cardiac ventricular muscle reported as maximum % change for conduction time(CT) at 0.1-100 uM concentration range; concentration at which it occurred is 100 uM; type: functional, Canis lupus familiaris, Muscle tissue; outline: as §1
[27] = organism: Canis familiaris; assay: In vitro electrophysiological evaluation in canine cardiac ventricular muscle reported as % change for the functional refractory period (FRP) at 10 uM at concentration range of 1-100 uM; set-up: species or system Canis lupus familiaris, Muscle tissue; outline: as §1
[28] = organism: Canis familiaris; assay: In vitro electrophysiological evaluation in canine cardiac Purkinje fibres reported as % change for action potential duration at 10 uM at 1-100 uM concentration range; type: functional, Canis lupus familiaris, Purkinje fiber; outline: as §4
[29] = organism: Canis familiaris; assay: In vitro electrophysiological evaluation in canine cardiac ventricular muscle reported as % change for conduction time(CT) at 10 uM at 0.1-100 uM concentration range; Minimal (<10% decrease or increase in CT).; type: functional, Canis lupus familiaris, Muscle tissue
[30] = organism: Canis familiaris; assay: In vitro electrophysiological activity in canine cardiac occurred is 10 uM.; type: functional, Canis lupus familiaris, Heart
[31] = organism: Canis familiaris; assay: In vitro electrophysiological evaluation in canine cardiac ventricular muscle reported as maximum % change for conduction time(CT) at 0.1-100 uM concentration range; Minimal (<10% decrease or increase in CT).; type: functional, Canis lupus familiaris, Muscle tissue; outline: as §1

For CCCCCCC[N+]12CCC(CC1)C(=O)C2CCCc1ccc(Cl)cc1.O=P([O-])(O)O (stereo unspecified), the CT [1] was 17%, the APD95 [2] was 38% and 69% and 35% and the APD95 [3] was 9%. For the same molecule, the FRP [4] was 5%, the APD95 [5] was 38% and 69% and 35% and the CT [6] was <10%. The Vmax [7] was < 10%, the APD95 [8] was 13% and 12% and 9% and the FRP [9] was 10%. The CT [10] was <10%, the CT [11] was 31% and the Vmax [12] was -18% and -15%. The FRP [13] was 29% and 27%, the APD95 [14] was 9% and the FRP [15] was 26% and 22%. The CT [16] was <10%.

CCOC(=O)C(CC1C(=O)C2CCN1CC2)C(=O)c1ccc(Cl)c(NS(C)(=O)=O)c1.Cl (stereo unspecified) was tested, and the FRP [17] was 12% and 5% and 14%, the FRP [18] was 15% and the Vmax [19] was -11% and -10%. For the same molecule, the Vmax [20] was -19% and -21%, the FRP [21] was 5% and -7% and 6% and the APD95 [22] was -16%. The CT [23] was 14%, the APD95 [24] was 9% and the CT [25] was <10%. It also gave a CT [26] of 12%, an FRP [27] of 10% and an APD95 [28] of -4%. For the same molecule, the CT [29] was <10%, the APD95 [30] was 9% and the CT [31] was <10%.
